In ChEMBL document CHEMBL1157613, “Salicylic acid based small molecule inhibitor for the oncogenic Src homology-2 domain containing protein tyrosine phosphatase-2 (SHP2)” (J Med Chem, 2010):
Active and inactive are the calls of the source. No cut-off for these calls is given here.

How the values were obtained:
[1] = target: T1, Tyrosine-protein phosphatase non-receptor type 1 (Homo sapiens, UniProt P18031); assay: Inhibition of PTP1B expressed in Escherichia coli assessed as inhibition of p-nitrophenyl phosphate hydrolysis at pH 7 by spectrophotometry
T1 sequence (P18031 whole entry): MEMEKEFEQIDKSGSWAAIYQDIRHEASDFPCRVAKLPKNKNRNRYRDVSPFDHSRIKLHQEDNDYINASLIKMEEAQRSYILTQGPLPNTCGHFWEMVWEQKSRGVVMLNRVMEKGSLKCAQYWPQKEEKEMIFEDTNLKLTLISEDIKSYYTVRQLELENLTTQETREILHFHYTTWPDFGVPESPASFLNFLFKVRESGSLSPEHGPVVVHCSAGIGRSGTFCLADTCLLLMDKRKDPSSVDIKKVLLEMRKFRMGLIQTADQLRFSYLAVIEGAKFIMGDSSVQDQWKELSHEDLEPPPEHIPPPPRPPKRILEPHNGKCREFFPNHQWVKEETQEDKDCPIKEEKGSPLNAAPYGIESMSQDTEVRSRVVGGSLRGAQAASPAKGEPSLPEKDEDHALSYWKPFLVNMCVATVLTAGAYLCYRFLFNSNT

[2] = target: T2, Tyrosine-protein phosphatase non-receptor type 7 (Homo sapiens, UniProt P35236); assay: Inhibition of HePTP expressed in Escherichia coli assessed as inhibition of p-nitrophenyl phosphate hydrolysis at pH 7 by spectrophotometry
T2 sequence (P35236 whole entry): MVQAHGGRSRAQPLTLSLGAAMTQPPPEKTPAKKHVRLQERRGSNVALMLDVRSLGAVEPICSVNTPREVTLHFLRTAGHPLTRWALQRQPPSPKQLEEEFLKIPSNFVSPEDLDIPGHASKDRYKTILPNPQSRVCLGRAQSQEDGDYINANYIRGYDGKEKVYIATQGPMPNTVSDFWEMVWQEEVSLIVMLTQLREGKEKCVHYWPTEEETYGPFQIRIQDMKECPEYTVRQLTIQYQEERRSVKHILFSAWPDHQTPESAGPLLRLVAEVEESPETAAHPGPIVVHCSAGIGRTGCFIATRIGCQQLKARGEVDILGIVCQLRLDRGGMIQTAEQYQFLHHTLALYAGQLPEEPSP

[3] = target: T3, Tyrosine-protein phosphatase non-receptor type 22 (Homo sapiens, UniProt Q9Y2R2); assay: Inhibition of Lyp expressed in Escherichia coli assessed as inhibition of p-nitrophenyl phosphate hydrolysis at pH 7 by spectrophotometry
T3 sequence (Q9Y2R2 whole entry): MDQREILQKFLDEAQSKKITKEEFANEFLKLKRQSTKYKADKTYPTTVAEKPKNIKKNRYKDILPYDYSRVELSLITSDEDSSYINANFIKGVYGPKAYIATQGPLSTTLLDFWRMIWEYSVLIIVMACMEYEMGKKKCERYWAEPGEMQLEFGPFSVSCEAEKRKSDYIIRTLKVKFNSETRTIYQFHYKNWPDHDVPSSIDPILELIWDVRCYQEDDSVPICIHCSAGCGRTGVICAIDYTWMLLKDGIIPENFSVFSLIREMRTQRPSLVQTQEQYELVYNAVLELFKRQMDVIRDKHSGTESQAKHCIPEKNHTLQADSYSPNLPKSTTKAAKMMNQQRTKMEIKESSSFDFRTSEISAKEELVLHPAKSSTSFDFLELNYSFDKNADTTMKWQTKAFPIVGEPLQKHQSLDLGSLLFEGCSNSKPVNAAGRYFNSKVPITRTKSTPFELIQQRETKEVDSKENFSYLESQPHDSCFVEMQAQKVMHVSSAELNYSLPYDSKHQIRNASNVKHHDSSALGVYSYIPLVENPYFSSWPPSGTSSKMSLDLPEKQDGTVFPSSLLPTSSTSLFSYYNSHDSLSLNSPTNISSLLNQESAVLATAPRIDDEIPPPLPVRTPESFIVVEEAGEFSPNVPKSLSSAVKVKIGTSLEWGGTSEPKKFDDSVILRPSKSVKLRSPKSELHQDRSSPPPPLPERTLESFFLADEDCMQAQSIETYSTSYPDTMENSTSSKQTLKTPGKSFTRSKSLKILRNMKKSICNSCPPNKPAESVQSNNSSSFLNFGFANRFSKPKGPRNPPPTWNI

[4] = target: Receptor-type tyrosine-protein phosphatase alpha (Homo sapiens, UniProt P18433); assay: Inhibition of PTPalpha expressed in Escherichia coli assessed as inhibition of p-nitrophenyl phosphate hydrolysis at pH 7 by spectrophotometry
Sequence of Receptor-type tyrosine-protein phosphatase alpha (P18433 whole entry): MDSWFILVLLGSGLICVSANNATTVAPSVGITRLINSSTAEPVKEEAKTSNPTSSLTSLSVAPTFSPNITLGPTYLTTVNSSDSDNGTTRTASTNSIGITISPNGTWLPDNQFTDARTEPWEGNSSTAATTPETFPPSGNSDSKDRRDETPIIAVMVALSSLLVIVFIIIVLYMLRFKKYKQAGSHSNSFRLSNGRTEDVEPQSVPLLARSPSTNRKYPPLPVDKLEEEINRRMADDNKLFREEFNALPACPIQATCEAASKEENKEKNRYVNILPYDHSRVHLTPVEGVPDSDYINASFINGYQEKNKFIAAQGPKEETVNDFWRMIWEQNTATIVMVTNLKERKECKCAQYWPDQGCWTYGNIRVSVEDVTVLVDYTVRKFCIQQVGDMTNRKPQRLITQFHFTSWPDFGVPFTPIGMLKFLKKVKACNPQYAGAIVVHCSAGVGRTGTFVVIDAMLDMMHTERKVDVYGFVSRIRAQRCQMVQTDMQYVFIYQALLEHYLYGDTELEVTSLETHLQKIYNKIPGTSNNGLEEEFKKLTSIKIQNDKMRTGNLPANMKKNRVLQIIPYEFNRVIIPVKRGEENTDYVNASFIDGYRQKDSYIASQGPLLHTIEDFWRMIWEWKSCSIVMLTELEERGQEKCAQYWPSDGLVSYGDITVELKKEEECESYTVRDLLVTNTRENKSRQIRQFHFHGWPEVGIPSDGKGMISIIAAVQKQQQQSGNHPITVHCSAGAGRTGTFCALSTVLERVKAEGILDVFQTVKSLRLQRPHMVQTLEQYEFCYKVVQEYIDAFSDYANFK

[5] = target: Dual specificity protein phosphatase 3 (Homo sapiens, UniProt P51452); assay: Inhibition of VHR expressed in Escherichia coli assessed as inhibition of p-nitrophenyl phosphate hydrolysis at pH 7 by spectrophotometry
Sequence of Dual specificity protein phosphatase 3 (P51452 whole entry): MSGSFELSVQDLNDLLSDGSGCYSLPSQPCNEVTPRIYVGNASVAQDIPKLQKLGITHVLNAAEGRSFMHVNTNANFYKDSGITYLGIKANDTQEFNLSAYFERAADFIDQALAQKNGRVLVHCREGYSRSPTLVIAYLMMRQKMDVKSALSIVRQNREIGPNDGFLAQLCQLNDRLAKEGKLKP

[6] = target: T4, Low molecular weight phosphotyrosine protein phosphatase (Homo sapiens, UniProt P24666); assay: Inhibition of LMWPTP expressed in Escherichia coli assessed as inhibition of p-nitrophenyl phosphate hydrolysis at pH 7 by spectrophotometry
T4 sequence (P24666 whole entry): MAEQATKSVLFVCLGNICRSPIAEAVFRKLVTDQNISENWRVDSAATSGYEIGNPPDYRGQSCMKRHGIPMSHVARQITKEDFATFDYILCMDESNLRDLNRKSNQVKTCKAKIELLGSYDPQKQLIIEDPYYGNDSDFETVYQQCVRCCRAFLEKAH

[7] = species on record: Mus musculus; assay: Antiproliferative activity against GM-CSF-stimulated C57/BL6 mouse low density BM-MNC expressing SHP2 E76K mutant assessed as inhibition of hyperproliferation at 10 uM after 16 hrs by [3H]thymidine incorporation assay; type: functional; conditions: C57Bl/6
Procedure, shortened: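 Marrow low-density mononuclear cells from C57Bl/6 mice (Ficoll), prestimulated 24 h with SCF, G-CSF, Tpo (100 ng/mL), retrovirally transduced 48 h with wild-type SHP2, D61Y or E76K, EGFP-sorted. Starved 4 h in 0.2% BSA; 5 × 10^4 cells cultured 16 h in GM-CSF 0-1 ng/mL ± 10 μM compound, then pulsed with 1.0 μCi [3H]thymidine for 6-8 h; counts per minute; n = 3.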

Compound: Cn1c(-c2ccccc2)c(-c2cn(CCC(=O)Nc3ccc(-c4ccccc4)cc3)nn2)c2cc(C(=O)O)c(O)cc21
- IC50 [1]: 14.3 µM
- IC50 [2]: > 50 µM
- IC50 [3]: 25 µM
- IC50 [4]: > 50 µM
- IC50 [5]: > 50 µM
- IC50 [6]: 31.1 µM
- Activity [7]: Active
